83 variants from the RNAGym collection of RNA variant scans (doi:10.1038/s41586-018-0170-7) can be followed below.

Sequences and labels used below:
B1: tRNA (parent)
chain: GUUCCGUUGGCGUAAUGGUAACGCGUCUCCCUCCUAAGGAGAAGACUGCGGGUUCGAGUCCCGUACGGAACG

The data set covers variants of B1. The experiment in a line: yeast fitness, log relative to wild type (ln ratio); higher = fitter; tRNA-Arg(CCU), competitive growth, 37 C, 1 M NaCl. A digest of the protocol:
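BY4742 cells without the chromosomal tRNA-Arg(CCU) gene carried a combinatorial variant library on a HIS3 centromeric plasmid, from two independent transformations. After 4 generations in SC-HIS at 30 °C, pools spent ~6.5 generations (~26.5 h) in SC-HIS 1M NaCl at 37 °C, giving three outputs per input, and 125 bp paired-end Illumina reads counted the variants. Fitness is the natural log of each genotype's generations over the wild type's, with generations taken as OD-scaled log2 output/input frequency weighted by inverse variance across replicates.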
Regarding G6A C27U C66U A69G A70U C71U, the “yeast fitness (ln)” value is -0.462.

With G6A C27U C46U C71U, the “yeast fitness (ln)” value was -0.176.

As to G6A A43C C66U, the “yeast fitness (ln)” value was -0.0381.

As to G6A C27U A70U, the “yeast fitness (ln)” value is -0.17.

In the case of G6A C27U A70G, the “yeast fitness (ln)” value was -0.148.

As to G6U A43C C66U A70U C71U, the “yeast fitness (ln)” value is -0.481.

Regarding G6A C27U A43C C66U A69G, the “yeast fitness (ln)” value was -0.373.

For the variant G6A C27U A43C C46U C66A A69G A70U C71U, the “yeast fitness (ln)” value was -0.471.

With G6A C27U A43C C46U C66U A69G A70U C71U, the “yeast fitness (ln)” value was -0.447.

On to G6A C27U C46U A69G A70G C71U, for which the “yeast fitness (ln)” value is -0.219.

As to G6A C27U C66U A69G A70G C71U, the “yeast fitness (ln)” value is -0.256.

As to G6A C66U A69G C71U, the “yeast fitness (ln)” value was -0.085.

Regarding G6A A70G C71U, the “yeast fitness (ln)” value is -0.175.

In the case of G6A C27U A43C C66U A70U, the “yeast fitness (ln)” value is -0.169.

Consider G6A C27U A43C C66U A70G, for which the “yeast fitness (ln)” value was -0.426.

G6A C46U A70U: the “yeast fitness (ln)” value was -0.237.

Turning to G6A C46U A70G, the “yeast fitness (ln)” value is -0.226.

G6U A43C C46U C66U C71U: the “yeast fitness (ln)” value was -0.254.

As to G6A A69G A70G, the “yeast fitness (ln)” value was -0.0849.

In the case of G6A A69G A70U, the “yeast fitness (ln)” value was -0.082.

On to G6A C27U A43C C46U C66U A70U C71U, for which the “yeast fitness (ln)” value is -0.435.

Regarding G6A C27U C46U A69G A70U C71U, the “yeast fitness (ln)” value was -0.331.

Turning to G6A C27U C66U A69G C71U, the “yeast fitness (ln)” value was -0.594.

Regarding G6U A43C A69G, the “yeast fitness (ln)” value is -0.328.

As for G6A C27U A43C C46U C66U C71U, the “yeast fitness (ln)” value was -0.464.

For G6U C27U A43C C46U A70U C71U, the “yeast fitness (ln)” value was -0.336.

As to G6A C27U A43C C66U A69G A70U, the “yeast fitness (ln)” value is -0.452.

Consider G6A C27U A43C C66U A69G A70G, for which the “yeast fitness (ln)” value was -0.374.

G6A C27U C46U C66U A70U: the “yeast fitness (ln)” value is -0.0845.

In the case of G6A C27U C46U C66U A70G, the “yeast fitness (ln)” value is -0.0516.

Turning to G6A C27U A43C A69G A70G, the “yeast fitness (ln)” value is -0.264.

As for G6A C27U A43C A69G A70U, the “yeast fitness (ln)” value was -0.345.

G6U C27U A43C A69G C71U: the “yeast fitness (ln)” value is -0.384.

For the variant G6A C27U A43C C66U A70U C71U, the “yeast fitness (ln)” value was -0.441.

For G6U A43C C46U A70U C71U, the “yeast fitness (ln)” value was -0.225.

In the case of G6A C27U C66U A70U C71U, the “yeast fitness (ln)” value is -0.312.

Turning to G6A C27U C66U A70U, the “yeast fitness (ln)” value was -0.188.

For G6A C27U C66U A70G, the “yeast fitness (ln)” value was -0.0946.

Regarding G6A C46U A70G C71U, the “yeast fitness (ln)” value is -0.145.

As to G6A A43C C66A A70U, the “yeast fitness (ln)” value is -0.188.

In the case of G6A A43C C66A A70G, the “yeast fitness (ln)” value is -0.154.

On to G6A C27U A43C C46U A69G, for which the “yeast fitness (ln)” value is -0.166.

Regarding G6A C71U, the “yeast fitness (ln)” value was -0.23.

As for G6A C46U A69G, the “yeast fitness (ln)” value is -0.469.

Take G6A C27U C66A A69G A70G C71U: the “yeast fitness (ln)” value is -0.288.

In the case of G6A C27U C66U A69G, the “yeast fitness (ln)” value is -0.0541.

As to G6U A43C C46U C66A, the “yeast fitness (ln)” value was -0.00135.

Take G6U A43C C46U C66U: the “yeast fitness (ln)” value was -0.258.

Consider G6U A43C C46U C66U A69G, for which the “yeast fitness (ln)” value is -0.261.

As for G6U A43C C66A C71U, the “yeast fitness (ln)” value is -0.177.

As to G6A C46U C66U A69G A70U C71U, the “yeast fitness (ln)” value is -0.35.

Take G6U A70U: the “yeast fitness (ln)” value was -0.0758.

Regarding G6U A70G, the “yeast fitness (ln)” value is -0.221.

Regarding G6A C27U C46U C66A A70G C71U, the “yeast fitness (ln)” value is -0.252.

In the case of G6A C66A A70U C71U, the “yeast fitness (ln)” value is -0.241.

Regarding G6U C27U A43C C46U C66A A69G A70G C71U, the “yeast fitness (ln)” value was -0.312.

On to G6A C27U A43C C46U C66U A70G C71U, for which the “yeast fitness (ln)” value was -0.213.

G6A C27U A43C C66U C71U: the “yeast fitness (ln)” value is -0.264.

Regarding G6A A43C C66A A70U C71U, the “yeast fitness (ln)” value is -0.395.

For G6U C27U A43C A69G A70G C71U, the “yeast fitness (ln)” value was -0.49.

Regarding G6A C27U C66A, the “yeast fitness (ln)” value was -0.192.

Consider G6A C27U C66U, for which the “yeast fitness (ln)” value was -0.0352.

For G6A C27U A69G A70U C71U, the “yeast fitness (ln)” value is -0.416.

Take G6U A69G C71U: the “yeast fitness (ln)” value is -0.233.

G6A C46U C66U A70G: the “yeast fitness (ln)” value was -0.0166.

On to G6A C46U C66U A70U, for which the “yeast fitness (ln)” value was -0.00103.

For G6U C27U A43C C46U C66A A70G C71U, the “yeast fitness (ln)” value is -0.211.

As to G6A C27U A43C C46U C66A A70G C71U, the “yeast fitness (ln)” value was -0.296.

Regarding G6U C27U A43C A70U C71U, the “yeast fitness (ln)” value is -0.445.

On to G6A C46U C66A A69G A70G C71U, for which the “yeast fitness (ln)” value is -0.185.

In the case of G6A A43C C71U, the “yeast fitness (ln)” value was -0.144.

For the variant G6A C66A C71U, the “yeast fitness (ln)” value is -0.0747.

With G6A C27U A43C C46U C66A A70U C71U, the “yeast fitness (ln)” value is -0.346.

Take G6A C27U A43C C66U A69G A70U C71U: the “yeast fitness (ln)” value is -0.529.

Consider G6U A43C C46U C66A C71U, for which the “yeast fitness (ln)” value is -0.0527.

With G6A A43C C46U C66U C71U, the “yeast fitness (ln)” value was -0.12.

Turning to G6A A43C C46U C66U A69G C71U, the “yeast fitness (ln)” value is -0.558.

On to G6A C27U A43C C46U C66U A70U, for which the “yeast fitness (ln)” value was -0.183.

With G6A C27U A43C C46U C66U A70G, the “yeast fitness (ln)” value is -0.193.

In the case of G6U A43C A69G C71U, the “yeast fitness (ln)” value was -0.389.

For the variant G6A C66A A69G A70G C71U, the “yeast fitness (ln)” value was -0.163.

Regarding G6A C27U A43C A69G C71U, the “yeast fitness (ln)” value is -0.353.

Regarding G6A C66U A69G, the “yeast fitness (ln)” value was -0.0231.
